The term IC50 denotes the midpoint of a concentration-inhibition curve.

Consider four compounds from article PMC7127808 (Biochimie, 2017).

Data set [1] addresses T1, Porcine kidney APN (pAPN) (Sus scrofa, UniProt P15145).
T1 sequence (P15145 1-963): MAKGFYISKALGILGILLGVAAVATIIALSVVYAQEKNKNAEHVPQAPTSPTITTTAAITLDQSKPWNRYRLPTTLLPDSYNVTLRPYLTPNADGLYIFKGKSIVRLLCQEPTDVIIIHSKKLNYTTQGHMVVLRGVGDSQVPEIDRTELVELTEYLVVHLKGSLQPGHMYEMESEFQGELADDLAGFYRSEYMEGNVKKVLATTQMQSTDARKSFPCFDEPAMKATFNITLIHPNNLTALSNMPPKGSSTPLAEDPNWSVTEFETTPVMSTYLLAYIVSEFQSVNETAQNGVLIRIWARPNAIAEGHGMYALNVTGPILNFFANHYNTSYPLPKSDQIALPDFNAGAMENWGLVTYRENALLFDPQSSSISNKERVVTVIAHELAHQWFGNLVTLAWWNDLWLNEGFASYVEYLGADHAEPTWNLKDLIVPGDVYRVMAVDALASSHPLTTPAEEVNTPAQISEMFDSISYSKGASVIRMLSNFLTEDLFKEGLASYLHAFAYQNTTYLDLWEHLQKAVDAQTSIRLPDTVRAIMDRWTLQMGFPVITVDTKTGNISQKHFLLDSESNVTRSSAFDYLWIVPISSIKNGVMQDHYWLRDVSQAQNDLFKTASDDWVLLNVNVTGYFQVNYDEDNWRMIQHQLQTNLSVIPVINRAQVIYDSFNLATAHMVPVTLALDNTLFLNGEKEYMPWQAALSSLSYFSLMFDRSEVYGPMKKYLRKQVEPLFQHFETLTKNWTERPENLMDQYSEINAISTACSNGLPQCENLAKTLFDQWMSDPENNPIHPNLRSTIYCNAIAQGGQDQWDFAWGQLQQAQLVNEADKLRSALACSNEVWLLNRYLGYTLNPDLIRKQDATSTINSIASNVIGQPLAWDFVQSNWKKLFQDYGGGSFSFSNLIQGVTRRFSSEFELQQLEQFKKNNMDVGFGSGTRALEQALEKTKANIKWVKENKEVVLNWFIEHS
Description: Porcine kidney APN. The format is biochemical. Conditions: for Inhibition Type: Table 1, hAPN and pAPN, Lineweaver-Burk diagnosis (hAPN data not shown); for α (pAPN): factor between αKi and Ki vs pAPN; for IC50: read-out: IC50 vs pAPN, 30 min pre-incubation, substrate at KM, n = 4.

Data set [2] addresses porcine kidney cortex glutamyl aminopeptidase (porcine aminopeptidase A; pAPA) (Sus scrofa, UniProt Q95334). Description: Porcine aminopeptidase A. The format is biochemical. Conditions: read-out: IC50 vs pAPA; dose-response, L-Glu-pNA. Put shortly:
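Microsomes from porcine kidney cortex, prepared as for placental APN, used at 1 mg/mL in 50 mM Tris-HCl pH 8, 0.1% Triton X100, 1 mM CaCl2. Substrate L-Glu-pNA at or below one KM. p-Nitroaniline release read at 405 nm every 15 s for 5 min, 37 °C. Test compounds came from 10 mM DMSO stocks diluted in buffer. IC50 came from nonlinear regression of dose-response data.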

Data set [3] deals with Human placental aminopeptidase N (hAPN) (Homo sapiens, UniProt P15144). Description: Human placental aminopeptidase N. The data set is classed as biochemical. Conditions: read-out: IC50 vs hAPN; 30 min pre-incubation; substrate at KM; n = 4.
Another data set relates to Wistar rats. Description: Mortality and spontaneous behavior after intraperitoneal injection. The format is in vivo. Conditions: 3 μg/g b.w. intraperitoneal, compared to the vehicle group (not shown).
The target of the next data set is T2, rat APN activity (Rattus norvegicus, UniProt P15684).
T2 sequence (P15684 1-965): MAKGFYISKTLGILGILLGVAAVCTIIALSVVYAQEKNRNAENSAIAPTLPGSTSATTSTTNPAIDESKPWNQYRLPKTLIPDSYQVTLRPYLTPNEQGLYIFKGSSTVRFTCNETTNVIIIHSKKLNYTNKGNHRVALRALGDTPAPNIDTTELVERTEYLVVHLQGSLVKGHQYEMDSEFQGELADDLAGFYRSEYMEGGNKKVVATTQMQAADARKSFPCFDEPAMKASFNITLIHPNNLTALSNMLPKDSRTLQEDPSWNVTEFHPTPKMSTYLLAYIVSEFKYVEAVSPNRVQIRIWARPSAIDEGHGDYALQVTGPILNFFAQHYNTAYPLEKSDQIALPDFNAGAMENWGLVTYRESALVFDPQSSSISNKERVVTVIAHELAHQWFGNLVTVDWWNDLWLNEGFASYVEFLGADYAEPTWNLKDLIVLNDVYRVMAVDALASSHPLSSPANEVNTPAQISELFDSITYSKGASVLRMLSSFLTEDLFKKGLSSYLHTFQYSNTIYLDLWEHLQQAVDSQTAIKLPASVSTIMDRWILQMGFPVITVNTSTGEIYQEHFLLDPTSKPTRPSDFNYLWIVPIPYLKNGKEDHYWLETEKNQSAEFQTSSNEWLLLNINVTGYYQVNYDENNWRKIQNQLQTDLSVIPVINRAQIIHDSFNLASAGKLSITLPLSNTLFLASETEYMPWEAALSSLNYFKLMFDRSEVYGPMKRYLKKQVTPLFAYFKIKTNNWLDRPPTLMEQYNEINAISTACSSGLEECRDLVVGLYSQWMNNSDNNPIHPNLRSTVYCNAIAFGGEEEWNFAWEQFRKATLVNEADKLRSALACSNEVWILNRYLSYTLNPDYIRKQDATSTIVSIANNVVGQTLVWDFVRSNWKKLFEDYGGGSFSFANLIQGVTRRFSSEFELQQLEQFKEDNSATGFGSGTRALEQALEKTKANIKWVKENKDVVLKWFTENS
Description: In vivo effects of inhibitors on APN activity in rat organs. Conditions: for blood-brain barrier crossing: inferred from inhibition of APN activity in the brain of rats. Put shortly: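 Wistar rats (80–100 days, 260–300 g) got one intraperitoneal injection of inhibitor, 3 μg/g body weight in 100 μL 0.9% saline, or saline alone (n = 6 per group). Decapitation 1 h later; organs frozen, stored at −70 °C. NaCl-washed membranes from 10% (w/v) homogenates in 50 mM Tris-HCl pH 8. APN kinetic assay as for porcine APN, 30 min. Mean ± SD; ANOVA, Tukey-Kramer.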

Setting [4] is: rat, 3 μg/g b.w. intraperitoneal, 60 min, vs saline injected animals.

Chain of porcine kidney cortex glutamyl aminopeptidase (porcine aminopeptidase A; pAPA) (Q95334 whole entry): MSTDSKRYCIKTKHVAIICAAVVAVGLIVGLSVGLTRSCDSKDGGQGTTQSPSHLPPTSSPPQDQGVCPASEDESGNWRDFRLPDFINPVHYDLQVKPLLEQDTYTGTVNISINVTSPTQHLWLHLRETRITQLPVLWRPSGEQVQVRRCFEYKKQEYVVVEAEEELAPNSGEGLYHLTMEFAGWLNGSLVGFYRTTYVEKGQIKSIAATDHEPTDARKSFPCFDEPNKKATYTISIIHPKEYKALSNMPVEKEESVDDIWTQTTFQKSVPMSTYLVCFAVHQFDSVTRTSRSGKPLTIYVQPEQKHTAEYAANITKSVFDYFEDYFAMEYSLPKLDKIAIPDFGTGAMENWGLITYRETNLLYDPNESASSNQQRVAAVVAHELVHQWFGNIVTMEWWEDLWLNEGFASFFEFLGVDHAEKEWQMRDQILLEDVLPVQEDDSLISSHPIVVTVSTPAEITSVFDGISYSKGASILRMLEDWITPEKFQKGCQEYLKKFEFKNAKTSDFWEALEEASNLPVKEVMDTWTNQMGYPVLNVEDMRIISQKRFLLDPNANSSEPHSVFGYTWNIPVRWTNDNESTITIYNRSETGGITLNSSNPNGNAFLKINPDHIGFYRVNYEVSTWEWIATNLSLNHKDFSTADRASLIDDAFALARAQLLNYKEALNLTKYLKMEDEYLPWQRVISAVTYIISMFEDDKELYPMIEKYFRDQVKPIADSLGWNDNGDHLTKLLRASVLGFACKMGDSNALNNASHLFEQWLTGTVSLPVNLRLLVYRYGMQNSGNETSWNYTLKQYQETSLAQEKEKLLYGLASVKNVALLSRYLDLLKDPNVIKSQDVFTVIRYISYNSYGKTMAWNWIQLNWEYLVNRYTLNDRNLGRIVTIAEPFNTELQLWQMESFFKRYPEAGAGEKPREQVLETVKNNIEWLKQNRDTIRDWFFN
Chain of Human placental aminopeptidase N (hAPN) (P15144 whole entry): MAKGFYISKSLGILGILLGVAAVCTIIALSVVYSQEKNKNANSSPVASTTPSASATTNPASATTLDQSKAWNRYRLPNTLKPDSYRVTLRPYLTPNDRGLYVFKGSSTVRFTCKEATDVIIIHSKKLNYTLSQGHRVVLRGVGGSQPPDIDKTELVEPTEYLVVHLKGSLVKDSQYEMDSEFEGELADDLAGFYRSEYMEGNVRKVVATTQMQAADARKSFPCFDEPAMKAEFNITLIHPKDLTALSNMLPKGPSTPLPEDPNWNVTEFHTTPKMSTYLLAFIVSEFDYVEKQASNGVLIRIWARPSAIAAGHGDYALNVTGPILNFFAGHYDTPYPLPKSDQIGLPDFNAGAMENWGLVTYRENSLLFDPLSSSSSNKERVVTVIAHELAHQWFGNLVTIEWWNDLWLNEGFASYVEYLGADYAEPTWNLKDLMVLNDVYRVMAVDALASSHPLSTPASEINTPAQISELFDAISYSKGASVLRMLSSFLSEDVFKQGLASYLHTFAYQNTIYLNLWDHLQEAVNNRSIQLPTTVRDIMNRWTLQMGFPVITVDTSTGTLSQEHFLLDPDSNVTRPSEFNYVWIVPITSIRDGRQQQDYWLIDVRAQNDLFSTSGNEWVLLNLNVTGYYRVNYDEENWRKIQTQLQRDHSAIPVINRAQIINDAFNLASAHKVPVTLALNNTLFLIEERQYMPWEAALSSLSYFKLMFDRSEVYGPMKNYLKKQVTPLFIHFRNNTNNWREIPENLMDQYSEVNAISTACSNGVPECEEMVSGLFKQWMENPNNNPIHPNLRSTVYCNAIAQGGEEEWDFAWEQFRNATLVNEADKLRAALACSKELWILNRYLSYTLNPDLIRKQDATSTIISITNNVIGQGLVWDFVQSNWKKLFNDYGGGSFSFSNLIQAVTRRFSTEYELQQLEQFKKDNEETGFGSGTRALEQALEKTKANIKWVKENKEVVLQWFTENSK

As for `O=C(NNC(=NS(=O)(=O)c1ccc(-n2nc(C(F)(F)F)cc2-c2cccs2)cc1)N1CCCC1)c1ccc(Cl)cc1` [BTB07018, N1-[[2-(4-chlorobenzoyl)hydrazino](tetrahydro-1H-pyrrol-1-yl)methylidene]-4-[5-(2-thienyl)-3-(trifluoromethyl)-1H-pyrazol-1-yl]benzene-1-sulfonamide], in data set [1], the “Inhibition Type” value was “Non-competitive α > 1”, the “α (pAPN)” value amounted to 1.82 and the IC50 came out at 2.29 ± 0.1 µM. Moreover, the IC50 in data set [2] came to 4.74 ± 0.1 µM. Besides, in data set [3], the IC50 was 2.67 ± 0.11 µM. Also, the “mortality or change in rat spontaneous behavior” value (“mortality or change” below) with Wistar rats is on record as “did not induce any mortality or change in rat spontaneous behavior”. Also, at rat APN activity, the blood-brain barrier crossing entry is “crossed the blood-brain barrier”. For the same compound, at rat APN activity (setting [4]), the “APN activity in brain” value is given as “decreased APN activity”, the “APN activity in kidney” value is given as “decreased APN activity” and the “APN activity in liver” value was “decreased APN activity”.
Consider `C(=C1c2ccccc2-c2c1ccc1ccccc21)c1cc2c3c(cccc3c1)-c1ccccc1-2` [BTB11079, 2-(7H-benzo[c]fluoren-7-ylidenmethyl)fluoranthene], for which, in data set [1], the “Inhibition Type” value is reported as “Non-competitive α > 1”, the “α (pAPN)” value came out at 11.40 and the concentration for half-maximal inhibition (IC50) was 2.95 ± 0.1 µM. Moreover, in data set [2], the IC50 came out at 3.88 ± 0.11 µM. In addition, the “mortality or change” value with Wistar rats is recorded as “did not induce any mortality or change in rat spontaneous behavior”.
With `CC(C)C[C@H](NC(=O)[C@@H](O)[C@H](N)Cc1ccccc1)C(=O)O` [Bestatin, reference compound], in data set [1], the “Inhibition Type” value is given as “Non-competitive α > 1” and the “α (pAPN)” value is 5.97.
As to `N#Cc1cc(Cc2ccc3c(ccc4ccccc43)c2C#N)cc2c1ccc1ccccc12` [JFD00064, 2-[(1-cyano-3-phenanthryl)methyl]phenanthrene-1-carbonitrile], in data set [1], the “Inhibition Type” value is reported as “Non-competitive α > 1”, the “α (pAPN)” value was determined as 2.69 and the IC50 came out at 2.83 ± 0.1 µM. Further, in data set [2], the IC50 came to 1.82 ± 0.11 µM. Moreover, the “mortality or change” value with Wistar rats is “did not induce any mortality or change in rat spontaneous behavior”. Also, the blood-brain barrier crossing entry on rat APN activity is recorded as “crossed the blood-brain barrier”. In addition, at rat APN activity (setting [4]), the “APN activity in brain” value is “decreased APN activity”, the “APN activity in kidney” value is listed as “decreased APN activity”, the “APN activity in liver” value is listed as “decreased APN activity” and the “APN activity in pancreas” value was “inhibited the APN activity”.
